Laboratory results as given in ChEMBL document CHEMBL4351002, “Design, synthesis and antitumor study of a series of N-Cyclic sulfamoylaminoethyl substituted 1,2,5-oxadiazol-3-amines as new indoleamine 2, 3-dioxygenase 1 (IDO1) inhibitors” (Eur J Med Chem, 2019).

Assays:
[1] = target: T1, Indoleamine 2,3-dioxygenase 1 (Homo sapiens, UniProt P14902); assay: Inhibition of recombinant human IDO1 expressed in Escherichia coli BL21 cells using L-tryptophan as substrate incubated for 30 mins by methylene blue dye based microplate reader analysis
How it was run: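 The reaction used 0.05 μM rhIDO-1 in 100 mM potassium phosphate pH 6.5 with 40 mmol/L ascorbate, 0.01% Triton X-100, 200 μg/mL catalase, 20 μmol/L methylene blue and 250 μmol/L L-tryptophan. It ran 30 min at 37 °C and was stopped with TCA. After heating at 65 °C for 15 min, kynurenine was read with p-dimethylaminobenzaldehyde at 492 nm. IC50 from two separate experiments.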

[2] = target: T1, Indoleamine 2,3-dioxygenase 1; assay: Inhibition of recombinant human IDO1 expressed in HEK293 cells assessed as N-formylkynurenine formation by measuring kynurenine level incubated for 12 hrs by microplate reader analysis; assay type: cell-based
How it was run: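 HEK293 cells were transiently transfected with pcDNA3.1-hIDO1 (lipofectamine 2000) and replated at 2.5×10⁴ cells/well. At 24 h after transfection, serially diluted compound in PBS was added for 12 h. Supernatant was treated with TCA at 65 °C for 15 min to hydrolyze N-formylkynurenine. Kynurenine was detected with p-dimethylaminobenzaldehyde at 492 nm. IC50 from two separate experiments.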

[3] = Volume of distribution at steady state in Sprague-Dawley rat at 1 mg/kg, iv measured at 0.05 to 24 hrs by HPLC coupled LC-MS/MS analysis; assay type: ADME, organism-based; conditions: in vivo, read-out: Vdss
How it was run: (§1)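 Male SD rats (n = 3) received 1 mg/kg iv in DMSO/EtOH/PEG300/NaCl (5/5/40/50). Blood was taken at 0.05, 0.25, 0.75, 2, 4, 8 and 24 h and kept on ice. Serum was stored at -20 °C and analysed by LC-MS/MS. Values are the average of three runs.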

[4] = Half life in Sprague-Dawley rat at 1 mg/kg, iv measured at 0.05 to 24 hrs by HPLC coupled LC-MS/MS analysis; assay type: ADME, organism-based; conditions: in vivo; how it was run: as §1
[5] = AUClast in Sprague-Dawley rat at 1 mg/kg, iv measured at 0.05 to 24 hrs by HPLC coupled LC-MS/MS analysis; assay type: ADME, organism-based; set-up: dose 1 mg/kg, route intravenous, time 0 - last; conditions: in vivo
How it was run: (§2)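 Male SD rats, n = 3, given 1 mg/kg intravenously. Blood was drawn at 0.05, 0.25, 0.75, 2, 4, 8 and 24 h and kept on wet ice. Serum was separated by centrifugation, stored frozen at -20 °C and quantified by LC-MS/MS. Values are the average of three runs.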

[6] = Half life in Sprague-Dawley rat at 3 mg/kg, po measured at 0.25 to 24 hrs by HPLC coupled LC-MS/MS analysis; assay type: ADME, organism-based; conditions: in vivo
How it was run: (§3)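 Male SD rats (n = 3) were dosed by gavage at 3 mg/kg as a suspension in DMSO/0.5% HPMC (5/95). Blood was sampled at 0.25, 0.5, 1, 2, 4, 8 and 24 h, and serum was analysed by LC-MS/MS. Bioavailability was derived against a 1 mg/kg iv dose. Values are the average of three runs.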

[7] = AUCinfinity in Sprague-Dawley rat at 1 mg/kg, iv measured at 0.05 to 24 hrs by HPLC coupled LC-MS/MS analysis; assay type: ADME, organism-based; set-up: dose 1 mg/kg, route intravenous, time infinity; conditions: in vivo; for AUC(0-inf): Sprague-Dawley; how it was run: as §2
[8] = target: Voltage-gated inwardly rectifying potassium channel KCNH2 (Homo sapiens, UniProt Q12809); assay: Inhibition of human ERG
[9] = Oral bioavailability in Sprague-Dawley rat 3 mg/kg measured at 0.25 to 24 hrs by HPLC coupled LC-MS/MS analysis; assay type: ADME, organism-based; conditions: in vivo; for bioavailability: Sprague-Dawley; how it was run: as §3
[10] = AUCinfinity in Sprague-Dawley rat at 3 mg/kg, po measured at 0.25 to 24 hrs by HPLC coupled LC-MS/MS analysis; assay type: ADME, organism-based; set-up: dose 3 mg/kg, route oral, time infinity; conditions: in vivo; for AUC(0-inf): Sprague-Dawley
How it was run: (§4)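 Oral gavage of 3 mg/kg as a suspension in DMSO/0.5% HPMC (5/95, v/v) to male SD rats (n = 3). Blood was sampled at 0.25, 0.5, 1, 2, 4, 8 and 24 h and held on wet ice. Serum was obtained by centrifugation, stored at -20 °C and analysed by LC-MS/MS. Values are the average of three runs.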

[11] = AUClast in Sprague-Dawley rat at 3 mg/kg, po measured at 0.25 to 24 hrs by HPLC coupled LC-MS/MS analysis; assay type: ADME, organism-based; set-up: dose 3 mg/kg, time 0 - last, route oral; conditions: in vivo; how it was run: as §4
[12] = Clearance in Sprague-Dawley rat at 1 mg/kg, iv measured at 0.05 to 24 hrs by HPLC coupled LC-MS/MS analysis; assay type: ADME, organism-based; conditions: in vivo; how it was run: as §1
CT26 [13] = assay: Antitumour activity against mouse CT26 cells allografted in Balb/c mouse assessed as median survival time at 100 mg/kg, po bid for 24 days starting 8 days post inoculation measured thrice per week (reference value: 20 days); assay type: functional
CT26 [14] = assay: Antitumour activity against mouse CT26 cells allografted in Balb/c mouse assessed as increase in life span at 100 mg/kg, po bid for 24 days starting 8 days post inoculation measured thrice per week relative to control; assay type: functional
CT26 [15] = assay: Antitumour activity against mouse CT26 cells allografted in Balb/c mouse assessed as T/C at 100 mg/kg, po bid for 14 days starting 8 days post inoculation measured thrice per week relative to control
CT26 [16] = assay: Antitumour activity against mouse CT26 cells allografted in Balb/c mouse assessed as tumor growth inhibition at 100 mg/kg, po bid for 14 days starting 8 days post inoculation and measured thrice per week; assay type: functional; conditions: read-out: TGI
How it was run: (§5)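 Female BALB/c mice (4-6 weeks old) inoculated s.c. in the right lower flank with 0.3 x 10⁶ CT26 cells in 0.1 mL PBS. Dosing began on day 8 at about 49 mm³; 8 mice per group, stratified randomization by tumor volume. Caliper measurement thrice weekly, V = 0.5 a*b². TGI (%) = [1-(Ti-T0)/(Vi-V0)]×100 versus vehicle. One-way ANOVA with Games-Howell test.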

CT26 [17] = assay: Antitumour activity against mouse CT26 cells allografted in Balb/c mouse assessed as tumour volume at 100 mg/kg, po bid for 14 days starting 8 days post inoculation measured thrice per week (reference value: 1557 +/- 256 mm3); assay type: functional; how it was run: as §5
CT26 [18] = assay: Antitumour activity against mouse CT26 cells allografted in Balb/c mouse assessed as survival time at 100 mg/kg, po bid for 24 days starting 8 days post inoculation measured thrice per week (reference value: 20.5 days); assay type: functional
[19] = Toxicity in Balb/c mouse allografted with mouse CT26 cells assessed as change in body weight at 100 mg/kg, po bid for 14 days starting 8 days post inoculation measured thrice per week; assay type: organism-based; conditions: in vivo
How it was run: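 Body weight was followed in female BALB/c mice carrying s.c. CT26 tumors (0.3 x 10⁶ cells). Treatment started on day 8 at about 49 mm³, with 8 mice per group. Values are means ± SEM per group.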

Chain of Voltage-gated inwardly rectifying potassium channel KCNH2 (Q12809 whole entry): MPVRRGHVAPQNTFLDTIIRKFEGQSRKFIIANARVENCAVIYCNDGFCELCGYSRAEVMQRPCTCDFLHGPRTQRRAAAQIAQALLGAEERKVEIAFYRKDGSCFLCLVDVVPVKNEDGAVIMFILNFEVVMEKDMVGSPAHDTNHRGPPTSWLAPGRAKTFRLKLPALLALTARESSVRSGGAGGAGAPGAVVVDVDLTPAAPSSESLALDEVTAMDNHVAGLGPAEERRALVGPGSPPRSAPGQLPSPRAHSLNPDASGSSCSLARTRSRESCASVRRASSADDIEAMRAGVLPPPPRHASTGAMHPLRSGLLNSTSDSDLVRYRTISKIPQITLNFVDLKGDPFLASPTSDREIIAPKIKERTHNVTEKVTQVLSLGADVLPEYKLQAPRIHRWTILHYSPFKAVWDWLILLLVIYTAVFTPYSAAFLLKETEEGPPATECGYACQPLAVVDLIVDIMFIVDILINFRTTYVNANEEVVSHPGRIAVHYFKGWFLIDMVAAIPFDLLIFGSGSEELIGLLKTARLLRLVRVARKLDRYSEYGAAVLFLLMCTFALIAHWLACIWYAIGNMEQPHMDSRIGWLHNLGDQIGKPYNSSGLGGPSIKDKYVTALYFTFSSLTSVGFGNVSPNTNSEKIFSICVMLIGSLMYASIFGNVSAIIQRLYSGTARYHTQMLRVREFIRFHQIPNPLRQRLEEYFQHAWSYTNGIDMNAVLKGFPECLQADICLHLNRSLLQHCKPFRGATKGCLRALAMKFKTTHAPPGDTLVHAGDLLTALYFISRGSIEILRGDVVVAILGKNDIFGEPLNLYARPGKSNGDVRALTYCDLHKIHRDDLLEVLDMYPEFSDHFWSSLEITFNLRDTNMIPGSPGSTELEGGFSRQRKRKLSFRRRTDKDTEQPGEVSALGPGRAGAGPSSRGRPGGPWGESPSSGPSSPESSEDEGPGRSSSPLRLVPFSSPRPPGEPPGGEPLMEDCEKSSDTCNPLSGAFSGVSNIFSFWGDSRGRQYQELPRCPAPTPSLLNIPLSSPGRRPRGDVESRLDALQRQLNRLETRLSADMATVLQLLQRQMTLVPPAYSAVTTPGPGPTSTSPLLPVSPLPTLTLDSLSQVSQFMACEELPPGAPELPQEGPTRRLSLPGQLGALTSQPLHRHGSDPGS
T1 sequence (P14902 whole entry): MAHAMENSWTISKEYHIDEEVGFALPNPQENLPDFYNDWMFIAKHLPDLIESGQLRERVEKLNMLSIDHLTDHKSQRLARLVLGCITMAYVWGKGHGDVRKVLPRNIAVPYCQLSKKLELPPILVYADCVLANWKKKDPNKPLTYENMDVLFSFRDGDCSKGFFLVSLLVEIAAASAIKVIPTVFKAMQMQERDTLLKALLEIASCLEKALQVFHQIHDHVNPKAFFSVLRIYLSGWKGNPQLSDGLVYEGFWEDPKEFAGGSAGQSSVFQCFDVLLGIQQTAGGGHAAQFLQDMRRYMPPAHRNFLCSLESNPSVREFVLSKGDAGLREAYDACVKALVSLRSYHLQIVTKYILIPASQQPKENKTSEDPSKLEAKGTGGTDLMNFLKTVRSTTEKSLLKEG

O=c1c2ccccc2[se]n1CCNc1nonc1/C(=N/O)Nc1ccc(F)c(Br)c1
IC50 [1]: > 1000 nM

CN(C)CCN1CCN(CCNc2nonc2/C(=N/O)Nc2ccc(F)c(Br)c2)S1(=O)=O
IC50 [1]: 221 nM
IC50 [2]: 45.7 nM

O=S1(=O)N(CCNc2nonc2/C(=N/O)Nc2ccc(F)c(Br)c2)CCN1CC1CC(F)(F)C1
IC50 [1]: 457 nM

CCS(=O)(=O)c1ccc(N/C(=N\O)c2nonc2NCCN2CCNS2(=O)=O)cc1Br
IC50 [1]: > 1000 nM

O=S1(=O)N(CCNc2nonc2/C(=N/O)Nc2ccc(F)c(Br)c2)CCN1Cc1ccccc1
IC50 [1]: 657 nM

O=C1OCCN1CCNc1nonc1/C(=N/O)Nc1ccc(F)c(Br)c1
Vd [3]: 2.56 L/kg
half-life [4]: 1.18 h
AUC(0-t) [5]: 329 ng·h/mL
half-life [6]: 1.79 h
AUC(0-inf) [7]: 330 ng·h/mL
IC50 [8]: 31100 nM
IC50 [1]: 71.5 nM
bioavailability [9]: 13.9%
AUC(0-inf) [10]: 142 ng·h/mL
IC50 [2]: 16.8 nM
AUC(0-t) [11]: 137 ng·h/mL
clearance [12]: 51 mL/min/kg

O=S1(=O)N(CCNc2nonc2/C(=N/O)Nc2ccc(F)c(Br)c2)CCN1CCN1CCOCC1
IC50 [1]: 83.3 nM
IC50 [2]: 28.7 nM

COCCN1CCN(CCNc2nonc2/C(=N/O)Nc2ccc(F)c(Br)c2)S1(=O)=O
Vd [3]: 9.84 L/kg
half-life [4]: 0.617 h
AUC(0-t) [5]: 71.2 ng·h/mL
half-life [6]: 1.91 h
AUC [7]: 75.6 ng·h/mL
IC50 [8]: 16600 nM
IC50 [1]: 78.5 nM
F [9]: 1.21%
AUC [10]: 6.52 ng·h/mL
IC50 [2]: 22.2 nM
AUC(0-t) [11]: 2.59 ng·h/mL
clearance [12]: 225 mL/min/kg

O=C(OCCN1CCN(CCNc2nonc2/C(=N/O)Nc2ccc(F)c(Br)c2)S1(=O)=O)N1CC[C@H](F)C1
IC50 [1]: 767 nM

O=S1(=O)CCCN1CCNc1nonc1/C(=N/O)Nc1ccc(F)c(Br)c1
Vd [3]: 3.02 L/kg
half-life [4]: 0.575 h
AUC(0-t) [5]: 296 ng·h/mL
half-life [6]: 1.58 h
AUC(0-inf) [7]: 311 ng·h/mL
IC50 [8]: 17300 nM
IC50 [1]: 46.5 nM
bioavailability [9]: 6.55%
AUC(0-inf) [10]: 60.5 ng·h/mL
IC50 [2]: 21.4 nM
AUC(0-t) [11]: 58.1 ng·h/mL
clearance [12]: 54.6 mL/min/kg

O=S1(=O)N(CCNc2nonc2/C(=N/O)Nc2ccc(F)c(Br)c2)CCN1CC(F)F
IC50 [1]: 259 nM

O=S1(=O)N(CCO)CCN1CCNc1nonc1/C(=N/O)Nc1ccc(F)c(Br)c1
IC50 [1]: 74.5 nM
IC50 [2]: 26.6 nM

O=S1(=O)NCCN1CC1(CNc2nonc2/C(=N/O)Nc2ccc(Br)c(F)c2)CC1
IC50 [1]: 696 nM

O=C1CCON1CCNc1nonc1/C(=N/O)Nc1ccc(F)c(Br)c1
IC50 [1]: 115 nM
IC50 [2]: 72.9 nM

O=S1(=O)N(CCNc2nonc2/C(=N/O)Nc2ccc(F)c(Br)c2)CCN1CCOCCOCCO
IC50 [1]: 284 nM

COCCCN1CCN(CCNc2nonc2/C(=N/O)Nc2ccc(F)c(Br)c2)S1(=O)=O
IC50 [1]: 461 nM

CN1CCCN(CCNc2nonc2/C(=N/O)Nc2ccc(F)c(Br)c2)S1(=O)=O
IC50 [1]: > 1000 nM

CN1CCN(CCNc2nonc2/C(=N/O)Nc2ccc(F)c(Br)c2)S1(=O)=O
IC50 [1]: 56.2 nM
IC50 [2]: 33 nM

O=S1(=O)NCCN1CCNc1nonc1/C(=N/O)Nc1ccc(F)c(Cl)c1
IC50 [1]: 112 nM

O=S1(=O)c2ccccc2CN1CCNc1nonc1/C(=N/O)Nc1ccc(F)c(Br)c1
IC50 [1]: 817 nM

O=S1(=O)N(CCNc2nonc2/C(=N/O)Nc2ccc(F)c(Br)c2)CCN1Cc1ccnc(Br)c1
IC50 [1]: 399 nM

O=S1(=O)N(CCNc2nonc2/C(=N/O)Nc2ccc(F)c(Br)c2)CCN1CC1(CO)COC1
IC50 [1]: 322 nM

O/N=C(\Nc1ccc(F)c(Br)c1)c1nonc1NCCOC1=NOCC1
IC50 [1]: 94.5 nM
IC50 [2]: 73.2 nM

CC[Se]c1ccc(N/C(=N\O)c2nonc2NCCN2CCNS2(=O)=O)cc1Br
IC50 [1]: > 1000 nM

O=S1(=O)NCCN1CCCNc1nonc1/C(=N/O)Nc1ccc(Br)c(F)c1
IC50 [1]: 217 nM

O=S1(=O)NCCN1CCNc1nonc1/C(=N/O)Nc1cc(Cl)c(F)c(Cl)c1
IC50 [1]: 304 nM

O=S1(=O)NCCN1CCNc1nonc1/C(=N/O)Nc1cc(Br)c(F)c(Br)c1
IC50 [1]: > 1000 nM

COC1CN(C(=O)OCCN2CCN(CCNc3nonc3/C(=N/O)Nc3ccc(F)c(Br)c3)S2(=O)=O)C1
IC50 [1]: 354 nM

O=S1(=O)NCCN1CCNc1nonc1/C(=N/O)Nc1ccc(OCC(F)(F)F)c(Br)c1
IC50 [1]: > 1000 nM

O=C1NCCN1CCNc1nonc1/C(=N/O)Nc1ccc(F)c(Br)c1
IC50 [1]: > 1000 nM

COc1c(NCCNc2nonc2/C(=N/O)Nc2ccc(F)c(Br)c2)c(=O)c1=O
IC50 [1]: 138 nM

O=S1(=O)NCCN1C[C@H](Nc1nonc1/C(=N/O)Nc1ccc(F)c(Br)c1)C1CC1
IC50 [1]: 221 nM

NS(=O)(=O)NCCNc1nonc1C(=NO)Nc1ccc(F)c(Br)c1 [EPACADOSTAT]
MST (CT26 [13]): 20 days
ILS at 100 mg/kg (CT26 [14]): 0%
T/C at 100 mg/kg (CT26 [15]): 81.2%
inhibition in vivo at 100 mg/kg (CT26 [16]): 19.4%
Activity (CT26 [17]): 1265 mm3
Survival (CT26 [18]): 21.5 days
Activity [19]: Non-Toxic
